# Activity calls are given as the source filed them. No cut-off for these calls is given here.
# What was measured:
# [1] = system: Trypanosoma brucei brucei; test: Antiparasitic activity against bloodstream form of Trypanosoma brucei brucei 427 […] assessed as growth inhibition after 72 hrs by Alamar Blue assay; type: functional, organism-based
# [2] = Inhibition of Trypanosoma brucei FolD dehydrogenase activity assessed as formation of 5,10-CH=THF from 5,10-CH2-THF after 5 mins by spectrophotometric analysis
# Summary of the method: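 Recombinant T. brucei FolD from E. coli BL21 (DE3), Ni²⁺-affinity purified. Assay at 27 °C in 25 mM MOPS pH 7.3 with 30 mM 2-mercaptoethanol, 35 μM mTHF and 1 mM NADP⁺, started with NADP⁺. Reaction stopped at 5 min with an equal volume of 1 M HCl, product read at 350 nm (ε 24.9 mM⁻¹ cm⁻¹). Compounds from 10 mM DMSO stocks, first tested at 0–50–100 μM. Data fitted to a competitive model by linear regression.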
# [3] = system: THP-1; test: Cytotoxicity against macrophages differentiated from human THP1 cells assessed as cell viability after 72 hrs by MTT assay; type: cell-based; details: THP-1, 72 h
# Summary of the method: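 THP1-differentiated macrophages, 10⁵ cells/well, adhered overnight, then exposed to a compound concentration range for 72 h at 37 °C. MTT at 0.5 mg/mL added for 4 h in the dark, and formazan dissolved in isopropanol. Absorbance read at 570 nm with 660 nm background. Viability given relative to untreated cells, and IC₅₀ from linear regression.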
# [4] = Selectivity index, ratio of IC50 for macrophages differentiated from human THP1 cells to IC50 for bloodstream form of Trypanosoma brucei brucei 427; type: toxicity, cell-based, THP-1; details: read-out: Ratio IC50
# Summary of the method: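 Bloodstream-form T. b. brucei 427 in HMI-9 with 10% heat-inactivated FBS at 37 °C, 5% CO2: about 2,000 cells per well with serial drug dilutions for 72 h, then resazurin 45.5 μM for 4 h, fluorescence ex 528/em 590 nm. THP1-differentiated macrophages at 10⁵ cells/well: 72 h at 37 °C, MTT 4 h, A570 minus 660 nm versus untreated. Both IC50s by linear regression.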
# [5] = Competitive inhibition of Pseudomonas aeruginosa FolD dehydrogenase activity
# [6] = Competitive inhibition of recombinant Leishmania major hexahistidine-tagged FolD dehydrogenase activity expressed in Escherichia coli by Michaelis-Menten plot analysis in presence of 5,10-CH2-THF
# [7] = Trypanosoma brucei, 427, 72 h, read-out: IC50
SMILES,IC50 [1],IC50 [2],Ki [2],IC50 [3],"IC50 [1, 7]",selectivity ratio [4],growth inhibition (GI) [1],Ki [5],Ki [6]
Nc1nc(N)c(NC(=O)Nc2ccc(C(=O)N[C@@H](CCCC(=O)O)C(=O)O)cc2)c(=O)[nH]1,Not Active,1 µM,0.48 µM,90 µM,,,,,
CCOC(=O)c1ccc(NC(=O)Nc2c(N)nc(N)[nH]c2=O)cc1,,250 µM,,97 µM,89 µM,1.1,,,
N=C(N)c1ccc(OCCCCCOc2ccc(C(=N)N)cc2)cc1 [PENTAMIDINE],,,,,0.0016 µM,,,,
CCOC(=O)CC[C@H](NC(=O)c1ccc(NC(=O)Nc2c(N)nc(N)[nH]c2=O)cc1)C(=O)OCC,,250 µM,,205 µM,92 µM,2.2,,,
Nc1nc(N)c(NC(=O)Nc2ccc(C(=O)NCCCC(=O)O)cc2)c(=O)[nH]1,Not Active,213 µM,168 µM,98 µM,,,,,
C[C@H](NC(=O)c1ccc(NC(=O)Nc2c(N)nc(N)[nH]c2=O)cc1)C(=O)O,Not Active,6.3 µM,3.2 µM,113 µM,,,,,
Nc1nc(N)c(NC(=O)Nc2ccc(C(=O)N[C@@H](Cc3ccc(O)cc3)C(=O)O)cc2)c(=O)[nH]1,Not Active,9.3 µM,7.3 µM,77 µM,,,,,
Cc1ccc(C(=O)Nc2ccc(S(=O)(=O)O)c3cc(S(=O)(=O)O)cc(S(=O)(=O)O)c23)cc1NC(=O)c1cccc(NC(=O)Nc2cccc(C(=O)Nc3cc(C(=O)Nc4ccc(S(=O)(=O)O)c5cc(S(=O)(=O)O)cc(S(=O)(=O)O)c45)ccc3C)c2)c1,,,,,,,Active,,
Nc1nc(N)c(NC(=O)Nc2ccc(C(=O)N[C@@H](CCC(=O)O)C(=O)O)cc2)c(=O)[nH]1,,2.2 µM,1.1 µM,194 µM,49 µM,4,,,
Nc1nc2c(c(=O)[nH]1)N1C(=O)N(c3ccc(C(=O)NC(CCC(=O)O)C(=O)O)cc3)CC1CN2 (stereo unspecified),,20 µM,8.5 µM,103 µM,57 µM,1.8,,0.03 µM,0.105 µM
Nc1nc(N)c(NC(=O)Nc2ccc(C(=O)N[C@@H](Cc3ccccc3)C(=O)O)cc2)c(=O)[nH]1,Not Active,1.1 µM,0.54 µM,94 µM,,,,,
Nc1nc(N)c(NC(=O)Nc2ccc(C(=O)O)cc2)c(=O)[nH]1,,83 µM,,97 µM,74 µM,1.3,,,

# — ChEMBL document CHEMBL3621150, “Characterization of 2,4-Diamino-6-oxo-1,6-dihydropyrimidin-5-yl Ureido Based Inhibitors of Trypanosoma brucei FolD and Testing for Antiparasitic Activity” (J Med Chem, 2015)
